Measured values pooled from the literature.
Compare with care: the assays were run in different laboratories.
Target: Vascular endothelial growth factor receptor 3 (FLT4, Homo sapiens, UniProt P35916)

SMILES	read-out	method	concentration	remaining binding
CCN1CCN(Cc2ccc(C(=O)Nc3ccc(C)c(Oc4ccc5c(c4)CC(=O)N5)c3)cc2C(F)(F)F)CC1	binding	competition with immobilised ligand	1 µM	100%
C[C@H]1CCN(c2nccc(-c3cnn4ncccc34)n2)C1	binding	–	1 µM	100%
C=CC(=O)N1CCC(C(=O)NCC(=O)N2CCN(c3nc(-c4cnc(N)nc4C(F)F)nc(N4CCOCC4)n3)CC2)CC1	binding	competition with immobilised ligand	1 µM	96%
Cc1cnc(Nc2ccc(C(=O)N3CCC(N4CCCC4)CC3)cc2)nc1-c1cc2ccccc2s1	binding	competition with immobilised ligand	1 µM	0.4%
FC(F)(F)Oc1cccc(-c2cnc3ccc(-c4ccncc4)nn23)c1	cell-free assay	competition with immobilised ligand	5 µM	84%
COc1ncc2cc3ccccc3nc2c1C#N	cell-free assay	competition with immobilised ligand	5 µM	96%
CNCc1ccccc1-c1csc([C@@H](C)Nc2nc(C)nc3cc(OC)c(OC)cc23)c1	cell-free assay	competition with immobilised ligand	1 µM	83%
CN(C)c1ncc(F)c(-c2cnn3ncccc23)n1	binding	–	1 µM	86%
O=C(NCCCN1CCOCC1)c1ccc(Nc2nccc(-c3cc4ccccc4s3)n2)cc1	binding	competition with immobilised ligand	1 µM	50%
CCN(CC)CCCCNc1ncc2cc(-c3cc(OC)cc(OC)c3)c(NC(=O)NC(C)(C)C)nc2n1	cell-free assay	competition with immobilised ligand	1 µM	6%
CNC(=O)[C@@H]1CC[C@@H](n2c(-c3ccc4cnccc4c3)nc3ccc(C(=O)NCc4cccc(C(N)=O)c4)cc32)C1	binding	competition with immobilised ligand	1 µM	100%
CC(=O)c1c(NS(C)(=O)=O)c2cc(-c3ccc(Cl)cc3)c(-c3ccc(Cl)cc3Cl)nc2n(C)c1=O	cell-free assay	competition with immobilised ligand	1 µM	100%
N[C@@H]1CCN(c2nccc(-c3cnn4ncccc34)n2)C1	binding	–	1 µM	100%
C[C@@H]1CN(c2cc(-c3nn(C)c4ccc(OC5(C)CC5)cc34)ncn2)C[C@H](C)O1	cell-free assay	competition with immobilised ligand	1 µM	85%
O=C(Nc1c[nH]nc1C(=O)NC1CCNCC1)c1cc(F)cc(F)c1	binding	competition with immobilised ligand	1 µM	100%
Cc1cnn2ncc(-c3ccnc(N(C)C)n3)c2c1	binding	–	1 µM	100%
Cc1nc(C2CCN(C(=O)c3ccc(OC(F)(F)F)cc3N)CC2)c2ncc(N3CCN(C)CC3)cc2n1	cell-free assay	competition with immobilised ligand	1 µM	75%
CN(CCCC(F)(F)F)c1nccc(-c2cnn3ncccc23)n1	binding	–	1 µM	100%
N#Cc1ccc(Nc2ccc3[nH]c(=O)[nH]c3c2)c(Cl)c1	cell-free assay	competition with immobilised ligand	1 µM	100%
CN(C)c1nccc(-c2cnn3ncccc23)n1	binding	–	1 µM	100%
CCS(=O)(=O)c1cc2cc(C[C@](O)(CC(C)(C)c3ccc(F)cc3C(N)=O)C(F)(F)F)[nH]c2cn1	cell-free assay	competition with immobilised ligand	1 µM	95%
O=C(c1ccc(Nc2ncc(Cl)c(-c3ccc(Cl)s3)n2)cc1)N1CCC(N2CCCC2)CC1	binding	competition with immobilised ligand	1 µM	0.15%
